25 molecules from ChEMBL document CHEMBL5260822, “Structure-based design and synthesis of 2,4-diaminopyrimidines as EGFR L858R/T790M selective inhibitors for NSCLC” (Eur J Med Chem, 2017) can be followed below.

The species entered for one test is Homo sapiens. Nature of the test: Selectivity ratio, ratio of IC50 for inhibition of wild type EGFR (unknown origin) to IC50 for inhibition of EGFR L858R/T790M mutant (unknown origin). In a few lines: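 EGFR WT and L858R/T790M kinase domains expressed in a baculovirus system and purified on Ni-NTA. Kinase activity measured by ELISA-based EGFR tyrosine kinase assay; at least three independent determinations, mean ± SD.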

The target in test [1] is Epidermal growth factor receptor (Homo sapiens, UniProt P00533, L858R/T790M). Nature of the test: Inhibition of EGFR L858R/T790M mutant (unknown origin) expressed in baculovirus expression system by ELISA. Background: ELISA stands for enzyme-linked immunosorbent assay.
Chain of Epidermal growth factor receptor (Homo sapiens, UniProt P00533, L858R/T790M) (P00533 25-1210 T790M/L858R limits assumed): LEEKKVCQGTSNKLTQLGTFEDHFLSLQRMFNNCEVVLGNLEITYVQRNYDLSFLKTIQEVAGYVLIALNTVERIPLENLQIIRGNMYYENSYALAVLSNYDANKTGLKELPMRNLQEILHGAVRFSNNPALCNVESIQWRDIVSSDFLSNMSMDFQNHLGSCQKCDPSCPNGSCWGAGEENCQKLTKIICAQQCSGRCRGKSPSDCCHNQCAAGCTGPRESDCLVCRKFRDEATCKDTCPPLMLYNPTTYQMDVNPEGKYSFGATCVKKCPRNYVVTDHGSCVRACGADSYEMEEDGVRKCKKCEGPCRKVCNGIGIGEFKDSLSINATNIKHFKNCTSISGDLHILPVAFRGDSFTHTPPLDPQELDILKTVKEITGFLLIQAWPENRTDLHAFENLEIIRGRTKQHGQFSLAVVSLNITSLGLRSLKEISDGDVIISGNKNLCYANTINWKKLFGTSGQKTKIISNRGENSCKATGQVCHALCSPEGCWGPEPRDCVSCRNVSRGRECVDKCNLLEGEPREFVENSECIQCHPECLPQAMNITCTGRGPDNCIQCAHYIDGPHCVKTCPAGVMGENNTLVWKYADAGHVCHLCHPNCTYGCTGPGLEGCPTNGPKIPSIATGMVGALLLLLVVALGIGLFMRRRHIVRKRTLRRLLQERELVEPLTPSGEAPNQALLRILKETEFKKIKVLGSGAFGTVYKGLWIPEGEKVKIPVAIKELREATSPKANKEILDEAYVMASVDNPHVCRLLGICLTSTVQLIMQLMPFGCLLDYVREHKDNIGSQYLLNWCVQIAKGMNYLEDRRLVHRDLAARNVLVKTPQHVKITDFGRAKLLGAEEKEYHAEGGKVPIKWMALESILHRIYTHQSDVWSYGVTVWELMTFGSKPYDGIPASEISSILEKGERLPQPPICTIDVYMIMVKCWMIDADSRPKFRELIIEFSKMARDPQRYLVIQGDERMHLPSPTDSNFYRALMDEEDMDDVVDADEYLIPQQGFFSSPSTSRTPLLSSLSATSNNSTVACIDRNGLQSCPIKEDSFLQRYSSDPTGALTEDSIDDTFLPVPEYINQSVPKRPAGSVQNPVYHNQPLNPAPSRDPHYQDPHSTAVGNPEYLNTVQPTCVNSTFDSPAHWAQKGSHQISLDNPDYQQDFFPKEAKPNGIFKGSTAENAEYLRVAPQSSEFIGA
Test [2] deals with Epidermal growth factor receptor (Homo sapiens, UniProt P00533). Nature of the test: Inhibition of wild type EGFR (unknown origin) expressed in baculovirus expression system by ELISA.
Chain of Epidermal growth factor receptor (Homo sapiens, UniProt P00533) (P00533 whole entry): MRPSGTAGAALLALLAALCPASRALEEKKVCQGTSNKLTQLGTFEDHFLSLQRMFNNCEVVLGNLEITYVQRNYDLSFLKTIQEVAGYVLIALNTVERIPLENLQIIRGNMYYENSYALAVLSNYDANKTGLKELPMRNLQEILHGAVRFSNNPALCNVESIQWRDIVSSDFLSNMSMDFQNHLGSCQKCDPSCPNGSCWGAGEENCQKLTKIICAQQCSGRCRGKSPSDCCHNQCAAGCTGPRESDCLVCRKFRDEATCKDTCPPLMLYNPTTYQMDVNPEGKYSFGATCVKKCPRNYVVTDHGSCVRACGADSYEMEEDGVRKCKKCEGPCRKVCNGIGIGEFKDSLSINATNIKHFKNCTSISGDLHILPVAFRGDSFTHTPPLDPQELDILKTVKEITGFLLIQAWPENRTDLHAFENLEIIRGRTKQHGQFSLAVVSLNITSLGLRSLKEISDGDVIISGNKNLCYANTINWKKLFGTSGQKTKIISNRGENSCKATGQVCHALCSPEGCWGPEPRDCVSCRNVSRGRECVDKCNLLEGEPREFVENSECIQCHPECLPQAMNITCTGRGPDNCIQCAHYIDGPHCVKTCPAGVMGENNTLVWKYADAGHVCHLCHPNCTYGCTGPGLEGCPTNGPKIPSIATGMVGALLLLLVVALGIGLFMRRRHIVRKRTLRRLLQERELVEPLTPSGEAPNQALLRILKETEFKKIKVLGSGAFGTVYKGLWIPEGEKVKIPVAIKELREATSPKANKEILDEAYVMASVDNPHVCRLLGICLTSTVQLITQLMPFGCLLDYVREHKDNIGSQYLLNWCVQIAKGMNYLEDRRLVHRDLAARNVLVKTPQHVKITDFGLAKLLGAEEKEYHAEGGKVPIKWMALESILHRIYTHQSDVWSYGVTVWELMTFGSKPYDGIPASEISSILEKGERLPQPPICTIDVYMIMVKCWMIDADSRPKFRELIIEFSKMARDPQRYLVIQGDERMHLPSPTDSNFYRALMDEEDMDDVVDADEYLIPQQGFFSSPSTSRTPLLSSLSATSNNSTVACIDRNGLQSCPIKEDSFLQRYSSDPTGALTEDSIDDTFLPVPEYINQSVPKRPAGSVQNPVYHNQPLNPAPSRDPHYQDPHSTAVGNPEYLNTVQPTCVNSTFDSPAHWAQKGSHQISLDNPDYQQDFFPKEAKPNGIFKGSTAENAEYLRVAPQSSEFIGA
In the next test the test system is A-431. Nature of the test: Antiproliferative activity against human A-431 cells harboring wild type EGFR assessed as inhibition of cell proliferation incubated for 72 hrs by sulforhodamine B colorimetric assay. Particulars: A-431, 72 h. The class given is functional, cell-based.
A further test concerns NCI-H1975. Description: Antiproliferative activity against human NCI-H1975 cells harboring EGFR L858R/T790M double mutant assessed as inhibition of cell proliferation incubated for 72 hrs by sulforhodamine B colorimetric assay. The class given is functional, cell-based. Conditions: NCI-H1975, 72 h. In general terms: Sulforhodamine B stains cellular protein and so reports cell mass.

In test [3] the target is Epidermal growth factor receptor (Homo sapiens, UniProt P00533, T790M). Description: Inhibition of EGFR T790M mutant (unknown origin) expressed in baculovirus expression system by ELISA.
Chain of Epidermal growth factor receptor (Homo sapiens, UniProt P00533, T790M) (P00533 25-1210 T790M limits assumed): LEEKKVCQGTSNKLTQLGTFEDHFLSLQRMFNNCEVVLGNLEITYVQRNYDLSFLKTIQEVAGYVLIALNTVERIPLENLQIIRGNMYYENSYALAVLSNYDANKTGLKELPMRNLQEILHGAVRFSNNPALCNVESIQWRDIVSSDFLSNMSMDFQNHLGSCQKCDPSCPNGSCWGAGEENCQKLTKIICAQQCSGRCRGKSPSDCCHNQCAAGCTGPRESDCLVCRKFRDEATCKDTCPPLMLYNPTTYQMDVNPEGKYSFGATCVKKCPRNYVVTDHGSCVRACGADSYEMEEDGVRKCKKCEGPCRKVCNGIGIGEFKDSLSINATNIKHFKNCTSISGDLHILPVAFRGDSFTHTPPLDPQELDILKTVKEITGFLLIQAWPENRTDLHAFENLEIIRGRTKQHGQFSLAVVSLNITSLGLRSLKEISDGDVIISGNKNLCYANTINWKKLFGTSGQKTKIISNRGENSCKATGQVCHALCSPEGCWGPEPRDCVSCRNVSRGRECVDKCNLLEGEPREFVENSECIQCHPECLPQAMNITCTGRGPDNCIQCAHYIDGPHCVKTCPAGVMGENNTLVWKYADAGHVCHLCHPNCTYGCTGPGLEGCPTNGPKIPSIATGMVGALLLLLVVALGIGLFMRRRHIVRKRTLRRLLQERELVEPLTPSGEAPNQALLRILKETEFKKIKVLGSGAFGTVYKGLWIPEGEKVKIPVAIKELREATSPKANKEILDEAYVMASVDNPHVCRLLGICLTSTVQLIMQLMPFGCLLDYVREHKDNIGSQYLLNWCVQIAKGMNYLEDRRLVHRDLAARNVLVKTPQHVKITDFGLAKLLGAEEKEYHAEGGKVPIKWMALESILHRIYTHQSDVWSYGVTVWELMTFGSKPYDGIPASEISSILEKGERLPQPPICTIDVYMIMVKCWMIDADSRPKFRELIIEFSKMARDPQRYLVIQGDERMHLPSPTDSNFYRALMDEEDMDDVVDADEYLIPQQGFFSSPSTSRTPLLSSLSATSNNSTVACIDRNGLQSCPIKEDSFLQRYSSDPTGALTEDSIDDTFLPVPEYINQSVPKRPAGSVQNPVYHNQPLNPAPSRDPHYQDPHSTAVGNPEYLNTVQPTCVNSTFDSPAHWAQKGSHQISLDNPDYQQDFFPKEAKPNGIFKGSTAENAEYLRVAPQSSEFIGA

As usually defined, the IC50 is the midpoint of a concentration-inhibition curve. On to `CN1CCN(c2ccc(Nc3ncc(Br)c(Nc4ccc5c(c4)CCC5)n3)cc2)CC1`, for which, in the test filed under Homo sapiens, the Ratio IC50 was 194. Further, the IC50 in test [1] amounted to 35 nM; in test [2], 6800 nM.
On to `CN1CCN(c2ccc(Nc3ncc(Br)c(Nc4ccc5ncccc5c4)n3)cc2)CC1`, for which the results for the IC50 in test [1] and in test [2] were 7800 nM and over 10000 nM, respectively.
Turning to `C=CC(=O)Nc1cc(Nc2nccc(-c3cn(C)c4ccccc34)n2)c(OC)cc1N(C)CCN(C)C` [OSIMERTINIB], the IC50 was […] in the test with A-431 and […] with NCI-H1975.
With `CN1CCN(c2ccc(Nc3ncc(Br)c(Nc4ccc5ccn(C)c5c4)n3)cc2)CC1`, in the test filed under Homo sapiens, the Ratio IC50 was 62. The IC50 in test [1] is 21 nM; in test [2], 1300 nM.
With `CN1CCN(c2ccc(Nc3ncc([N+](=O)[O-])c(Nc4ccc5[nH]ccc5c4)n3)cc2)CC1`, the IC50 in test [1] was 906 nM; in test [2] it was over 1000 nM; in test [3], over 1000 nM.
On to `CN1CCN(c2ccc(Nc3ncc(Br)c(Nc4ccc5nccnc5c4)n3)cc2)CC1`, for which the Ratio IC50 in the test filed under Homo sapiens was determined as 2. Also, the IC50 in test [1] was 236 nM; in test [2], 408 nM.
As to `CN1CCN(c2ccc(Nc3ncc(Cl)c(Nc4ccc5[nH]ccc5c4)n3)cc2)CC1`, the IC50 in test [1] was 46 nM; in test [2] it was 557 nM; in test [3], 105 nM.
As to `CN1CCN(c2ccc(Nc3ncc(Br)c(Nc4ccc5cn[nH]c5c4)n3)cc2)CC1`, the Ratio IC50 in the test listed under Homo sapiens was 26. The IC50 in test [1] was 43 nM; in test [2], 1100 nM.
For the molecule `COc1cnc(Nc2ccc(N3CCN(C)CC3)cc2)nc1Nc1ccc2[nH]ccc2c1`, the IC50 in test [1] is 155 nM; in test [2], over 1000 nM; in test [3], 224 nM.
In the case of `C=CC(=O)Nc1cc(Nc2ncc(Br)c(Nc3ccc4cc[nH]c4c3)n2)ccc1N(C)CCN(C)C`, the half-maximal inhibitory concentration (IC50) worked out at 143 nM with A-431, 200 nM in test [1], 8.7 nM in test [2] and 111 nM in the test with NCI-H1975.
For `CC(=O)N1CCc2ccc(Nc3nc(Nc4ccc(N5CCN(C)CC5)cc4)ncc3Br)cc21`, the IC50 in test [1] stood at 8600 nM; in test [2], 5700 nM.
Regarding `C=CC(=O)Nc1cc(Nc2ncc(Br)c(Nc3ccc4ccn(C)c4c3)n2)ccc1N1CCN(C)CC1`, the IC50 in the test with A-431 came to 200 nM; in the test on NCI-H1975, 190 nM.
Consider `CN1CCN(c2ccc(Nc3ncc(C(F)(F)F)c(Nc4ccc5[nH]ccc5c4)n3)cc2)CC1`, for which the IC50 in test [1] was 121 nM; in test [2], over 1000 nM; in test [3], 102 nM.
For `CN1CCN(c2ccc(Nc3ncc(F)c(Nc4ccc5[nH]ccc5c4)n3)cc2)CC1`, in that order: 181 nM, over 1000 nM and 232 nM.
Turning to `C=CC(=O)Nc1cc(Nc2ncc(Br)c(Nc3ccc4cc[nH]c4c3)n2)ccc1N1CCN(C)CC1`, the IC50 with A-431 was 108 nM; in test [1], 16.4 nM; in test [2], 234 nM; with NCI-H1975, 451 nM.
Consider `CC(=O)N1CCc2cc(Nc3nc(Nc4ccc(N5CCN(C)CC5)cc4)ncc3Br)ccc21`, for which the Ratio IC50 in the test filed under Homo sapiens worked out at 2. In addition, the IC50 in test [1] came out at 6000 nM; in test [2] it was 14300 nM.
As to `C=CC(=O)Nc1cc(Nc2ncc(Br)c(Nc3ccc4c(c3)CCC4)n2)ccc1N(C)CCN(C)C`, the IC50 was determined as 256 nM in the test with A-431, 0.6 nM in test [1], 26.2 nM in test [2] and 106 nM in the test on NCI-H1975.
In the case of `CN1CCN(c2ccc(Nc3ncc(Br)c(Nc4ccc5cc[nH]c5c4)n3)cc2)CC1`, the Ratio IC50 in the test listed under Homo sapiens is 74. Moreover, the figures for the IC50 in test [1] and in test [2] were 19 nM and 1400 nM, respectively.
Regarding `Cc1cnc(Nc2ccc(N3CCN(C)CC3)cc2)nc1Nc1ccc2[nH]ccc2c1`, the IC50 is 171 nM in test [1], over 1000 nM in test [2] and 197 nM in test [3].
For `CN1CCN(c2ccc(Nc3ncc(Br)c(Nc4ccc5[nH]c(Cc6cccc(F)c6)cc5c4)n3)cc2)CC1`, in the test filed under Homo sapiens, the Ratio IC50 was 7. The figures for the IC50 in test [1] and in test [2] were 49 nM and 325 nM, respectively.
Turning to `CN1CCN(c2ccc(Nc3ncc(Br)c(Nc4ccc5[nH]ccc5c4)n3)cc2)CC1`, in the test filed under Homo sapiens, the Ratio IC50 came to 23. Besides, the 50% inhibitory concentration (IC50) is 35 nM in test [1], over 1000 nM in test [2] and 53 nM in test [3].
In the case of `C=CC(=O)Nc1cccc(Oc2nc(Nc3ccc(N4CCN(C)CC4)cc3OC)ncc2Cl)c1`, the IC50 in the test on A-431 came out at 1300 nM; in the test with NCI-H1975, 128 nM.
Regarding `C=CC(=O)Nc1cc(Nc2ncc(Br)c(Nc3ccc4c(c3)CCC4)n2)ccc1N1CCN(C)CC1`, the IC50 in the test on A-431 was 135 nM; in test [1], 27.7 nM; in test [2], 466 nM; in the test with NCI-H1975 it was 306 nM.
Turning to `CN1CCN(c2ccc(Nc3ncc(Br)c(Nc4ccc5[nH]ncc5c4)n3)cc2)CC1`, the Ratio IC50 in the test listed under Homo sapiens came out at 10. Further, the half-maximal inhibitory concentration (IC50) in test [1] amounted to 39 nM; in test [2], 393 nM.
Consider `CN1CCN(c2ccc(Nc3nccc(Nc4ccc5[nH]ccc5c4)n3)cc2)CC1`, for which the results for the IC50 in test [1], in test [2] and in test [3] were 220 nM, 49 nM and 100 nM, respectively.
